ChEMBL document CHEMBL3751721, “Development of acridine derivatives as selective Mycobacterium tuberculosis DNA gyrase inhibitors” (Bioorg Med Chem, 2016)
≈ marks a conversion by molar mass, not a printed value. Calls of active or inactive are those of the source. No cut-off for these calls is given here.

Key:
Escherichia coli = test: Inhibition of Escherichia coli DNA gyrase assessed as inhibition of DNA supercoiling
[1] = system: Mycobacterium tuberculosis; test: Inhibition of Mycobacterium tuberculosis DNA topoisomerase 1 assessed as DNA relaxation at 50 uM
[2] = molecular target: DNA gyrase subunit A/DNA gyrase subunit B (Mycobacterium tuberculosis (strain ATCC 25618 / H37Rv), UniProt P9WG45+P9WG47); test: Inhibition of Mycobacterium tuberculosis DNA gyrase assessed as inhibition of DNA supercoiling after 30 mins by electrophoresis
Chain of DNA gyrase subunit A/DNA gyrase subunit B (P9WG45 whole entry): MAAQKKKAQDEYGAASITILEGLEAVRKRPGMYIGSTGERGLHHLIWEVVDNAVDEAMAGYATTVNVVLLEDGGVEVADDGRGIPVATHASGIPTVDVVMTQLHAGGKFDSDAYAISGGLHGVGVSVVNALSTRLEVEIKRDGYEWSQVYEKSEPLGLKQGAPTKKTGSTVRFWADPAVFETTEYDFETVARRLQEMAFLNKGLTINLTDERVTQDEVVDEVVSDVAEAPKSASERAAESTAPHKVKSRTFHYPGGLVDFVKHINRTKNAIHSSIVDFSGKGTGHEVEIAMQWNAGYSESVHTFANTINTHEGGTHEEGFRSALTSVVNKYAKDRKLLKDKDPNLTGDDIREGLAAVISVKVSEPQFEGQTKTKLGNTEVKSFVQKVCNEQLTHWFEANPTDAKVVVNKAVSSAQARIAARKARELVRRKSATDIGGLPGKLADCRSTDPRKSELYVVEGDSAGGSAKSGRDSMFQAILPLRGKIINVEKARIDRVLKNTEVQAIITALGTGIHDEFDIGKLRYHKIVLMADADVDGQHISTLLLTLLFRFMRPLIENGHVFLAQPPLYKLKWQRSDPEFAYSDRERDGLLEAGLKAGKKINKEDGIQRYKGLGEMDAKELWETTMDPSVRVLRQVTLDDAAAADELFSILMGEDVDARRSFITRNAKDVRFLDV
Chain of DNA gyrase subunit A/DNA gyrase subunit B (P9WG47 whole entry): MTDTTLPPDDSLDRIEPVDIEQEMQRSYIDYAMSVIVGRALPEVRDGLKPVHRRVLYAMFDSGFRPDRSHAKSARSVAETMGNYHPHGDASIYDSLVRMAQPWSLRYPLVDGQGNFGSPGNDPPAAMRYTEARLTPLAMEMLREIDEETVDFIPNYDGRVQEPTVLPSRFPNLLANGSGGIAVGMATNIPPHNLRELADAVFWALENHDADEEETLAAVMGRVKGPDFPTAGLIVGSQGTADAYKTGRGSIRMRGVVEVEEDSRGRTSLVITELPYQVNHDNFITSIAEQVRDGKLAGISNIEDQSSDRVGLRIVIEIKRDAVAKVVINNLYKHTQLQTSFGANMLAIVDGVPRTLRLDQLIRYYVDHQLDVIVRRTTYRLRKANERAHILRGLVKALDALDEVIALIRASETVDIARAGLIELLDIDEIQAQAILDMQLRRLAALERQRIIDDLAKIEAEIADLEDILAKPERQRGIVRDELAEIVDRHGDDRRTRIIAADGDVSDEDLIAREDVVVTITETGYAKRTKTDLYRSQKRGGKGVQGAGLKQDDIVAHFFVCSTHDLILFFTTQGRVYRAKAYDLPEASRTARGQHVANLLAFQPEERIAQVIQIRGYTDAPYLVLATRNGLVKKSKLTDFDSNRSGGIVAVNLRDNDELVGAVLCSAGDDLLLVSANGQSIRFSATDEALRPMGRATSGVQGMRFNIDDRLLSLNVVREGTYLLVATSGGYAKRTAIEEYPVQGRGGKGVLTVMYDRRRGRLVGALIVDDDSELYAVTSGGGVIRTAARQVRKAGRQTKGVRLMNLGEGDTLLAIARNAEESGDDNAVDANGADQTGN

[3] = molecular target: DNA gyrase (Staphylococcus aureus) (UniProt P0A0K8+P20831); test: Inhibition of Staphylococcus aureus DNA gyrase assessed as inhibition of DNA supercoiling; format: protein-complex assay
Chain of DNA gyrase (Staphylococcus aureus) (P0A0K8 2-644 limits assumed): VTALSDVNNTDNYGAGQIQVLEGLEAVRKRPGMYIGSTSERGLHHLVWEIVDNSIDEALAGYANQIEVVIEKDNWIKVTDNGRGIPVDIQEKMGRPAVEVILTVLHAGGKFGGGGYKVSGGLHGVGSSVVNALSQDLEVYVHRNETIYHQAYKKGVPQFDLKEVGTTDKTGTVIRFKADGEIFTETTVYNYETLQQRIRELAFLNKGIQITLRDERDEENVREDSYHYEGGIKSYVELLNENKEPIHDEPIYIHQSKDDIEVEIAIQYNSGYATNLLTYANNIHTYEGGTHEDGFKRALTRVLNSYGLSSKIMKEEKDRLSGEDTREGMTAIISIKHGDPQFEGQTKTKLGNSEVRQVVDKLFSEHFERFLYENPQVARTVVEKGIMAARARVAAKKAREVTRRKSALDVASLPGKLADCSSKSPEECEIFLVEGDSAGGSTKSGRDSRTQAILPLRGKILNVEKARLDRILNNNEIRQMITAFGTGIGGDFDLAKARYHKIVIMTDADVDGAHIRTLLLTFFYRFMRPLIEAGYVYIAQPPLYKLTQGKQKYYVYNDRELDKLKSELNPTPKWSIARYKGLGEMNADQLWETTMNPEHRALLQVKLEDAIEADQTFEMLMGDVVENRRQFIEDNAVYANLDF
Chain of DNA gyrase (Staphylococcus aureus) (P20831 whole entry partner): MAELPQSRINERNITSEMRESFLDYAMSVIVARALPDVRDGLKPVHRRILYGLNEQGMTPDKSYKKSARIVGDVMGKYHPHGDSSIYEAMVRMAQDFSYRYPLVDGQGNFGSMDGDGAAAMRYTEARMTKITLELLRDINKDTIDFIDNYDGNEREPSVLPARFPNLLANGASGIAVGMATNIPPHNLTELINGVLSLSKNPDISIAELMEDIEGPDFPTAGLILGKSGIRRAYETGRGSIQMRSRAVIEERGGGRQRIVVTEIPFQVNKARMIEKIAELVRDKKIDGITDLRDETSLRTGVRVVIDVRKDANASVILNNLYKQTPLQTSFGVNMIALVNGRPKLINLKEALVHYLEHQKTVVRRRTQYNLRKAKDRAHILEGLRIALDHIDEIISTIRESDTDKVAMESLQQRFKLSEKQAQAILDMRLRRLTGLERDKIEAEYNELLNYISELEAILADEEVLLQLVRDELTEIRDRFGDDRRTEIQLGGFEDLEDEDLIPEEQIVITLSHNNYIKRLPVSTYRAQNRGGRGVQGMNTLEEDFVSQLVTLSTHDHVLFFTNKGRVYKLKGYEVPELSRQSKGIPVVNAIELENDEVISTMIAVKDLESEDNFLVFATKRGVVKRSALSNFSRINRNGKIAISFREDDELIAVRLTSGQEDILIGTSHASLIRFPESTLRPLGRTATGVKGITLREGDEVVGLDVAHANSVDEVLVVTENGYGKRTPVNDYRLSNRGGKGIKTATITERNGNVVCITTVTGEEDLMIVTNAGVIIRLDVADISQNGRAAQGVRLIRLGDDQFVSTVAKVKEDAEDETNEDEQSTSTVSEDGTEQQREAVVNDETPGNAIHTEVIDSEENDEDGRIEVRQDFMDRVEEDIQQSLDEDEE

[4] = system: Mycobacterium tuberculosis; test: Antimicrobial activity against Mycobacterium tuberculosis H37Rv ATCC 27294 after 28 days by alamar blue assay; format: functional; details: H37Rv ATCC 27294, 672 h
[5] = Cytotoxicity against mouse RAW264.7 cells assessed as inhibition of cell growth at 50 uM after 72 hrs by MTT assay; format: cell-based
How it was run: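 RAW 264.7 mouse macrophages exposed to compound at 50 µM for 72 h. Viability read by MTT conversion to formazan, reported as percent inhibition.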

[6] = molecular target: DNA gyrase (Pseudomonas aeruginosa) (UniProt P48372+Q9I7C2); test: Inhibition of Pseudomonas aeruginosa DNA gyrase assessed as inhibition of DNA supercoiling; format: protein-complex assay
[7] = molecular target: DNA gyrase subunit B (Mycobacterium smegmatis) (UniProt P0C559); test: Inhibition of Mycobacterium smegmatis GyrB by ATPase assay; details: Mycolicibacterium smegmatis
Chain of DNA gyrase subunit B (Mycobacterium smegmatis) (P0C559 2-675 limits assumed): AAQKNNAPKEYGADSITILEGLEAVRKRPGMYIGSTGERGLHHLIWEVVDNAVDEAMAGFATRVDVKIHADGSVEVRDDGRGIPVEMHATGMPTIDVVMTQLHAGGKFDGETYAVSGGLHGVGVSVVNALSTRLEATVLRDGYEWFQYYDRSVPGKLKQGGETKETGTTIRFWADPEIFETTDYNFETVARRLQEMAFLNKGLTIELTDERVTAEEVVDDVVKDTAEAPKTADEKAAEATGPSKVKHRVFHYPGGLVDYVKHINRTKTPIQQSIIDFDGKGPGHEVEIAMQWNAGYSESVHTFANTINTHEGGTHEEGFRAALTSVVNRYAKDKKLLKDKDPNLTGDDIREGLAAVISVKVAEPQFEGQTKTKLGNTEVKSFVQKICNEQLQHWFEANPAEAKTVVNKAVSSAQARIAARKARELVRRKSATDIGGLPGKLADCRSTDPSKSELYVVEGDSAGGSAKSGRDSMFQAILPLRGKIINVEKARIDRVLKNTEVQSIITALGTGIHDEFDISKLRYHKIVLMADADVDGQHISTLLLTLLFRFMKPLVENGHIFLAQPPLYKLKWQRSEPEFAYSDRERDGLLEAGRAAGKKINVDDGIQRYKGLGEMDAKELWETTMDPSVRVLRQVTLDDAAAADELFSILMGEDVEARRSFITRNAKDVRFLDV

With `Cc1ccc(NC(=S)Nc2ccc(Nc3c4ccccc4nc4ccccc34)cc2)cc1` the inhibition (Escherichia coli) was “inactive”, the inhibition [1] was “inactive” and the IC50 [2] was 31.1 µM. The inhibition [3] was “inactive”, the MIC [4] was greater than 57.5 µM and the inhibition at 72 h, 50 µM [5] was 27.4%. For the same compound, the inhibition [6] was “inactive” and the inhibition [7] was “inactive”.
For `O=[N+]([O-])c1ccc(NC(=S)Nc2ccc(Nc3c4ccccc4nc4ccc(Cl)cc34)cc2)cc1`, the inhibition (Escherichia coli) was “inactive”, the inhibition [1] was “inactive” and the IC50 [2] was 28.8 µM. The inhibition [3] was “inactive”, the MIC [4] was greater than 50 µM and the inhibition at 72 h, 50 µM [5] was 30.4%. The inhibition [6] was “inactive” and the inhibition [7] was “inactive”.
With `Cc1ccc2nc3ccccc3c(Nc3ccc(NC(=O)Nc4ccc([N+](=O)[O-])cc4)cc3)c2c1` the inhibition (Escherichia coli) was “inactive”, the inhibition [1] was “inactive” and the IC50 [2] was 7.4 µM. The inhibition [3] was “inactive”, the MIC [4] was 13.5 µM (≈ 6.25 µg/mL) and the inhibition at 72 h, 50 µM [5] was 33.9%. For the same compound, the inhibition [6] was “inactive” and the inhibition [7] was “inactive”.
In the case of `O=C(Nc1ccc(Cl)cc1)Nc1ccc(Nc2c3ccccc3nc3ccccc23)cc1`, the inhibition (Escherichia coli) is reported as “inactive”, the inhibition [1] is reported as “inactive” and the IC50 [2] is reported as 10.4 µM. The inhibition [3] was “inactive”, the MIC [4] was 28.5 µM (≈ 12.5 µg/mL) and the inhibition at 72 h, 50 µM [5] was 26.2%. For the same compound, the inhibition [6] was “inactive” and the inhibition [7] was “inactive”.
In the case of `Cc1ccc(NC(=O)Nc2ccc(Nc3c4ccccc4nc4ccccc34)cc2)cc1`, the inhibition (Escherichia coli) is reported as “inactive”, the inhibition [1] is reported as “inactive” and the IC50 [2] is reported as 13.1 µM. The inhibition [3] was “inactive”, the MIC [4] was 14.9 µM (≈ 6.25 µg/mL) and the inhibition at 72 h, 50 µM [5] was 18.4%. The inhibition [6] was “inactive” and the inhibition [7] was “inactive”.
In the case of `S=C(Nc1ccccc1)Nc1ccc(Nc2c3ccccc3nc3ccccc23)cc1`, the inhibition (Escherichia coli) is reported as “inactive”, the inhibition [1] is reported as “inactive” and the IC50 [2] is reported as 8.2 µM. The inhibition [3] was “inactive”, the MIC [4] was 14.9 µM (≈ 6.25 µg/mL) and the inhibition at 72 h, 50 µM [5] was 29.2%. The inhibition [6] was “inactive” and the inhibition [7] was “inactive”.
In the case of `Cc1ccc(S(=O)(=O)Nc2ccc(Nc3c4ccccc4nc4ccc(C)cc34)cc2)cc1`, the inhibition (Escherichia coli) is reported as “inactive”, the inhibition [1] is reported as “inactive” and the IC50 [2] is reported as 9.8 µM. The inhibition [3] was “inactive”, the MIC [4] was 27.6 µM (≈ 12.5 µg/mL) and the inhibition at 72 h, 50 µM [5] was 27.8%. For the same compound, the inhibition [6] was “inactive” and the inhibition [7] was “inactive”.
`COc1c(N2C[C@@H]3CCCN[C@@H]3C2)c(F)cc2c(=O)c(C(=O)O)cn(C3CC3)c12` [MOXIFLOXACIN] showed an MIC [4] of 1.26 µM (≈ 0.506 µg/mL) and an inhibition at 72 h, 50 µM [5] of 1.26%.
In the case of `O=C(Nc1ccccc1)Nc1ccc(Nc2c3ccccc3nc3ccc(Cl)cc23)cc1`, the inhibition (Escherichia coli) is reported as “inactive”, the inhibition [1] is reported as “inactive” and the IC50 [2] is reported as 23.6 µM. For the same compound, the inhibition [3] was “inactive”, the MIC [4] was 28.5 µM (≈ 12.5 µg/mL) and the inhibition at 72 h, 50 µM [5] was 27.7%. For the same compound, the inhibition [6] was “inactive” and the inhibition [7] was “inactive”.
In the case of `Cc1ccc2nc3ccccc3c(Nc3ccc(NS(=O)(=O)c4ccc([N+](=O)[O-])cc4)cc3)c2c1`, the inhibition (Escherichia coli) is reported as “inactive”, the inhibition [1] is reported as “inactive” and the IC50 [2] is reported as 8.34 µM. The inhibition [3] was “inactive”, the MIC [4] was 12.9 µM (≈ 6.25 µg/mL) and the inhibition at 72 h, 50 µM [5] was 27%. For the same compound, the inhibition [6] was “inactive” and the inhibition [7] was “inactive”.
In the case of `Cc1ccc2nc3ccccc3c(Nc3ccc(NC(=S)Nc4ccc(Cl)cc4)cc3)c2c1`, the inhibition (Escherichia coli) is reported as “inactive”, the inhibition [1] is reported as “inactive” and the IC50 [2] is reported as 11.2 µM. The inhibition [3] was “inactive”, the MIC [4] was 26.7 µM (≈ 12.5 µg/mL) and the inhibition at 72 h, 50 µM [5] was 26%. The inhibition [6] was “inactive” and the inhibition [7] was “inactive”.
In the case of `S=C(Nc1ccc(Cl)cc1)Nc1ccc(Nc2c3ccccc3nc3ccccc23)cc1`, the inhibition (Escherichia coli) is reported as “inactive”, the inhibition [1] is reported as “inactive” and the IC50 [2] is reported as 8.4 µM. The inhibition [3] was “inactive”, the MIC [4] was 13.7 µM (≈ 6.25 µg/mL) and the inhibition at 72 h, 50 µM [5] was 12.5%. For the same compound, the inhibition [6] was “inactive” and the inhibition [7] was “inactive”.
With `O=C(Nc1ccccc1)Nc1ccc(Nc2c3ccccc3nc3ccccc23)cc1` the inhibition (Escherichia coli) was “inactive”, the inhibition [1] was “inactive” and the IC50 [2] was 32.6 µM. The inhibition [3] was “inactive”, the MIC [4] was greater than 61.8 µM and the inhibition at 72 h, 50 µM [5] was 30.4%. The inhibition [6] was “inactive” and the inhibition [7] was “inactive”.
In the case of `Cc1ccc2nc3ccccc3c(Nc3ccc(NC(=S)Nc4ccc([N+](=O)[O-])cc4)cc3)c2c1`, the inhibition (Escherichia coli) is reported as “inactive”, the inhibition [1] is reported as “inactive” and the IC50 [2] is reported as 24.8 µM. The inhibition [3] was “inactive”, the MIC [4] was greater than 52.1 µM and the inhibition at 72 h, 50 µM [5] was 28.8%. For the same compound, the inhibition [6] was “inactive” and the inhibition [7] was “inactive”.
With `O=S(=O)(Nc1ccc(Nc2c3ccccc3nc3ccccc23)cc1)c1ccc(Cl)cc1` the inhibition (Escherichia coli) was “inactive”, the inhibition [1] was “inactive” and the IC50 [2] was 23.8 µM. The inhibition [3] was “inactive”, the MIC [4] was 27.2 µM (≈ 12.5 µg/mL) and the inhibition at 72 h, 50 µM [5] was 34.2%. The inhibition [6] was “inactive” and the inhibition [7] was “inactive”.
With `Cc1ccc(S(=O)(=O)Nc2ccc(Nc3c4ccccc4nc4ccccc34)cc2)cc1` the inhibition (Escherichia coli) was “inactive”, the inhibition [1] was “inactive” and the IC50 [2] was 9.3 µM. The inhibition [3] was “inactive”, the MIC [4] was 28.4 µM (≈ 12.5 µg/mL) and the inhibition at 72 h, 50 µM [5] was 28.4%. For the same compound, the inhibition [6] was “inactive” and the inhibition [7] was “inactive”.
With `CO[C@@H]1[C@@H](OC(N)=O)[C@@H](O)[C@H](Oc2ccc3c(O)c(NC(=O)c4ccc(O)c(CC=C(C)C)c4)c(=O)oc3c2C)OC1(C)C` [NOVOBIOCIN] the MIC [4] was greater than 50 µM.
In the case of `O=S(=O)(Nc1ccc(Nc2c3ccccc3nc3ccccc23)cc1)c1ccccc1`, the inhibition (Escherichia coli) is reported as “inactive”, the inhibition [1] is reported as “inactive” and the IC50 [2] is reported as 15.1 µM. The inhibition [3] was “inactive”, the MIC [4] was 14.7 µM (≈ 6.25 µg/mL) and the inhibition at 72 h, 50 µM [5] was 42.1%. For the same compound, the inhibition [6] was “inactive” and the inhibition [7] was “inactive”.
For `NNC(=O)c1ccncc1` [ISONIAZID], the IC50 [2] was greater than 50 µM and the MIC [4] was 0.66 µM (≈ 0.0905 µg/mL).
With `O=S(=O)(Nc1ccc(Nc2c3ccccc3nc3ccc(Cl)cc23)cc1)c1ccccc1` the inhibition (Escherichia coli) was “inactive”, the inhibition [1] was “inactive” and the IC50 [2] was 9.2 µM. For the same compound, the inhibition [3] was “inactive”, the MIC [4] was 27.2 µM (≈ 12.5 µg/mL) and the inhibition at 72 h, 50 µM [5] was 14.5%. The inhibition [6] was “inactive” and the inhibition [7] was “inactive”.
With `O=[N+]([O-])c1ccc(NC(=S)Nc2ccc(Nc3c4ccccc4nc4ccccc34)cc2)cc1` the inhibition (Escherichia coli) was “inactive”, the inhibition [1] was “inactive” and the IC50 [2] was 13.1 µM. For the same compound, the inhibition [3] was “inactive”, the MIC [4] was 13.4 µM (≈ 6.25 µg/mL) and the inhibition at 72 h, 50 µM [5] was 20.8%. For the same compound, the inhibition [6] was “inactive” and the inhibition [7] was “inactive”.
For `Cc1ccc(NC(=S)Nc2ccc(Nc3c4ccccc4nc4ccc(C)cc34)cc2)cc1`, the inhibition (Escherichia coli) was “inactive”, the inhibition [1] was “inactive” and the IC50 [2] was 26.9 µM. For the same compound, the inhibition [3] was “inactive”, the MIC [4] was 55.7 µM (≈ 25 µg/mL) and the inhibition at 72 h, 50 µM [5] was 35%. The inhibition [6] was “inactive” and the inhibition [7] was “inactive”.
With `Cc1ccc2nc3ccccc3c(Nc3ccc(NC(=O)Nc4ccccc4)cc3)c2c1` the inhibition (Escherichia coli) was “inactive”, the inhibition [1] was “inactive” and the IC50 [2] was 22.1 µM. The inhibition [3] was “inactive”, the MIC [4] was 29.9 µM (≈ 12.5 µg/mL) and the inhibition at 72 h, 50 µM [5] was 24.8%. For the same compound, the inhibition [6] was “inactive” and the inhibition [7] was “inactive”.
With `CO[C@H]1/C=C/O[C@@]2(C)Oc3c(C)c(O)c4c(O)c(c(/C=N/N5CCN(C)CC5)c(O)c4c3C2=O)NC(=O)/C(C)=C\C=C\[C@H](C)[C@H](O)[C@@H](C)[C@@H](O)[C@@H](C)[C@H](OC(C)=O)[C@@H]1C` [RIFAMPIN] the IC50 [2] was greater than 50 µM and the MIC [4] was 0.23 µM (≈ 0.189 µg/mL).
